Results on one compound are retold here after ChEMBL document CHEMBL4261600 (Eur J Med Chem, 2018).

Series [1] deals with Serine/threonine-protein kinase 3 (Homo sapiens) (UniProt Q13188). In words: Binding affinity to wild-type human partial length MST2 (D17 to E318 residues) expressed in bacterial expression system assessed as remaining unbound target protein level at 1000 nM by Kinomescan method relative to control. The procedure, abridged:
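KINOMEscan binding panel of 468 kinases/mutants. Inhibitor was tested at a single concentration of 1 μM. Binding is reported as percent of control, defined relative to a DMSO control.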

The target of series [2] is Transient receptor potential cation channel subfamily M member 6 (Homo sapiens) (UniProt Q9BX84). The series is described as follows: Binding affinity to wild-type human partial length TRPM6 (Q1723 to I1998 residues) expressed in mammalian expression system assessed as remaining unbound target protein level at 1000 nM by Kinomescan method relative to control.
Transient receptor potential cation channel subfamily M member 6 (Homo sapiens), sequence (Q9BX84 whole entry, the tested form may be a part): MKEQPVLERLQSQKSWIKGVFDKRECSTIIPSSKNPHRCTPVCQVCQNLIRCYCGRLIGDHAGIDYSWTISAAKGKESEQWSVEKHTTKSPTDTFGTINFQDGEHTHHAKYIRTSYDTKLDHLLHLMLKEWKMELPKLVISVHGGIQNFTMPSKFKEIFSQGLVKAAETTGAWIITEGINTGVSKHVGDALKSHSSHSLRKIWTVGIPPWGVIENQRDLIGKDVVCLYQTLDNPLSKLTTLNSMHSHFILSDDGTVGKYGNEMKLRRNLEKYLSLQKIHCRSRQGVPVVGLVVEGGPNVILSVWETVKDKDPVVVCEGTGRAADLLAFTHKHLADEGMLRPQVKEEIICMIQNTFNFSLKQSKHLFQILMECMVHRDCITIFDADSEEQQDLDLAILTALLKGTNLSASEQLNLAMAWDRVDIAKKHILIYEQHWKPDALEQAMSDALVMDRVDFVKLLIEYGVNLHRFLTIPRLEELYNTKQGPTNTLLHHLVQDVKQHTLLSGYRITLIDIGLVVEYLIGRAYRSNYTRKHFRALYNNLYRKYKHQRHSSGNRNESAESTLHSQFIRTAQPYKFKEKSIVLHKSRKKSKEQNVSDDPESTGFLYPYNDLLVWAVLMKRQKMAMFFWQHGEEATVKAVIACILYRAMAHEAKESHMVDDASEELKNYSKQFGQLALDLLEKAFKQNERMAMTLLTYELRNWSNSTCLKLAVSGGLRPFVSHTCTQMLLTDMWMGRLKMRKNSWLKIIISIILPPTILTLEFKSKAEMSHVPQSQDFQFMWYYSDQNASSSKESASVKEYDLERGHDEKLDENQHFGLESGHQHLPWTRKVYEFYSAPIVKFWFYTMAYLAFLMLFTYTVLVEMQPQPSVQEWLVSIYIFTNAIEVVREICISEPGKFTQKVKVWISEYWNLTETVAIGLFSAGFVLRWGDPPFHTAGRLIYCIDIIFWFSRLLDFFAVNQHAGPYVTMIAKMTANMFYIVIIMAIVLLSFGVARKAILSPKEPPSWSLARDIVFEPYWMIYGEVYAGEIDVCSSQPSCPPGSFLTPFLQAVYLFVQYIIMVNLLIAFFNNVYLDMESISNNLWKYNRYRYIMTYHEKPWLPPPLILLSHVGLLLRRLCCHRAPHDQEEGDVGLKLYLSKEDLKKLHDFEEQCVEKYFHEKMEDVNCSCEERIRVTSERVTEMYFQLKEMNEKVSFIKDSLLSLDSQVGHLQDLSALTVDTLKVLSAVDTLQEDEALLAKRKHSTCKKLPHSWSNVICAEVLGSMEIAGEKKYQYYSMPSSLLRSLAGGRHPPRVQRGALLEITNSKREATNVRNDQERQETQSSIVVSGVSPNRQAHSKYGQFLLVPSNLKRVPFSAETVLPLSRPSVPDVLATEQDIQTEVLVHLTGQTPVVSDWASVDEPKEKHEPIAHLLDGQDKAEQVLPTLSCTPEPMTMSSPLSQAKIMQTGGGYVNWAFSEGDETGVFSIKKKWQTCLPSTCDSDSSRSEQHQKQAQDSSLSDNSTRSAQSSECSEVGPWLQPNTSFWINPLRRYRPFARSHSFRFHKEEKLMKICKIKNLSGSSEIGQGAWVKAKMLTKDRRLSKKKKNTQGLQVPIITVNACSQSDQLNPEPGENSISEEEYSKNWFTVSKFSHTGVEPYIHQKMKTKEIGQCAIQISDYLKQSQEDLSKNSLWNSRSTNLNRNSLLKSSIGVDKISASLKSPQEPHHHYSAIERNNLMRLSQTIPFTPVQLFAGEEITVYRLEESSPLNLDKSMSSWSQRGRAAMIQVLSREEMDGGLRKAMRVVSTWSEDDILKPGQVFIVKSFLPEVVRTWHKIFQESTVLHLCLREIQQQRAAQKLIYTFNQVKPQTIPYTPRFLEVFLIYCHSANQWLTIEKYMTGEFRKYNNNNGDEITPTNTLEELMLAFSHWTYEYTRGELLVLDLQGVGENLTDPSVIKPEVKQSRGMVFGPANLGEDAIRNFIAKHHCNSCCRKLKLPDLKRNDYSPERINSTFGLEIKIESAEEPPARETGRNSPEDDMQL
Series [3] is described as follows: Antiproliferative activity against human MEC1 cells after 72 hrs by Celltiter-Glo assay. It counts as functional. The conditions noted are these: MEC1, 72 h. The procedure, abridged:
(§1)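 Cells seeded at 3000/well in 96-well plates, exposed to serially diluted compound for 72 h at 37 °C, 5% CO2. Viability read by CellTiter-Glo luminescence and normalized to DMSO control. GI50 derived from curve fit, mean of three independent measurements. Culture media: DMEM/10% FBS for adherent lines; IMDM for MV4-11 and MEC-1/2; RPMI 1640 for suspension lines and CHL.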
(In general: In ATP-based viability assays light output follows the ATP content of the culture.)

Series [4] deals with Mitogen-activated protein kinase kinase kinase 13 (Homo sapiens) (UniProt O43283). The series is described as follows: Binding affinity to wild-type human full length LZK (M1 to W966 residues) expressed in mammalian expression system assessed as remaining unbound target protein level at 1000 nM by Kinomescan method relative to control. The gist of the method:
(§2)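 KINOMEscan competition binding profile across a panel of 468 kinases and mutants, with the inhibitor tested at a single concentration of 1 μM. Binding is reported as percent of control, meaning signal relative to a DMSO control.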

In series [5] the target is Cyclin-dependent kinase 3 (Homo sapiens) (UniProt Q00526). In words: Binding affinity to wild-type human full length CDK3 (M1 to H305 residues) expressed in bacterial expression system assessed as remaining unbound target protein level at 1000 nM by Kinomescan method relative to control. The procedure, abridged: (§3)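 KINOMEscan competitive binding profile at 1 μM inhibitor. Remaining target binding reported as percent of DMSO control.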

The nature of series [6]: MRT (0 to t) in Sprague-Dawley rat at 3 mg/kg, iv by LC-MS/MS analysis. The class given is ADME, organism-based. Particulars: in vivo.
The target of series [7] is Serine/threonine-protein kinase RIO1 (Homo sapiens) (UniProt Q9BRS2). In words: Binding affinity to wild-type human full length RIOK1 (M1 to K568 residues) expressed in bacterial expression system assessed as remaining unbound target protein level at 1000 nM by Kinomescan method relative to control. The gist of the method: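 Profiled in a KINOMEscan binding panel with the inhibitor at a single concentration of 1 μM. Binding to each kinase was read out as percent of control, relative to a DMSO control. Strong binders were defined as those with a percent control value below 1.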

Series [8] addresses Homeodomain-interacting protein kinase 1 (Homo sapiens) (UniProt Q86Z02). In words: Binding affinity to wild-type human partial length HIPK1 (M146 to I555 residues) expressed in mammalian expression system assessed as remaining unbound target protein level at 1000 nM by Kinomescan method relative to control.
For series [9], the target named is Dual specificity mitogen-activated protein kinase kinase 1 (Homo sapiens) (UniProt Q02750). In words: Binding affinity to wild-type human full length MEK1 (M1 to V393 residues) expressed in mammalian expression system assessed as remaining unbound target protein level at 1000 nM by Kinomescan method relative to control. The gist of the method: (§4)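 Single-point competition binding screen across a panel of 468 kinases and mutants, with the inhibitor at 1 μM. Binding is read out as percent of a DMSO control, and targets below 1 percent control were classed as strong binders.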

Series [10] addresses Insulin receptor-related protein (Homo sapiens) (UniProt P14616). In words: Binding affinity to wild-type human partial length INSRR (R950 to E1278 residues) expressed in bacterial expression system assessed as remaining unbound target protein level at 1000 nM by Kinomescan method relative to control.
In series [11] the target is Cyclin-dependent kinase 4/cyclin D1 (Homo sapiens) (UniProt P11802+P24385). In words: Binding affinity to wild-type human full length CDK4/cyclinD1 (M1 to E303 residues) expressed in mammalian expression system assessed as remaining unbound target protein level at 1000 nM by Kinomescan method relative to control. The procedure, abridged:
as §3

Series [12] has as its target Cyclin-dependent kinase 9 (Homo sapiens, UniProt P50750). In words: Inhibition of CDK9 in human HL60 cells assessed as decrease in phosphorylation at Thr 186 residues up to 3 uM after 2 hrs by immunoblotting analysis. The class given is cell-based. On the technique in general: Immunoblotting shows a protein as a band on a membrane.
Series [13] concerns the target RAF proto-oncogene serine/threonine-protein kinase (Homo sapiens) (UniProt P04049). The series is described as follows: Binding affinity to wild-type human partial length RAF1 (I330 to T640 residues) expressed in bacterial expression system assessed as remaining unbound target protein level at 1000 nM by Kinomescan method relative to control.
In another series the test system is MV4-11. The series is described as follows: Antiproliferative activity against human MV4-11 cells after 72 hrs by Celltiter-Glo assay. Particulars: MV4-11, 72 h. The class given is functional. The procedure, abridged:
as §1

The target in series [14] is Maternal embryonic leucine zipper kinase (Homo sapiens) (UniProt Q14680). The series is described as follows: Binding affinity to wild-type human full length MELK (M1 to V651 residues) expressed in bacterial expression system assessed as remaining unbound target protein level at 1000 nM by Kinomescan method relative to control. The gist of the method: as §4
Maternal embryonic leucine zipper kinase (Homo sapiens), sequence (Q14680 whole entry, looked up, the tested form may be a part): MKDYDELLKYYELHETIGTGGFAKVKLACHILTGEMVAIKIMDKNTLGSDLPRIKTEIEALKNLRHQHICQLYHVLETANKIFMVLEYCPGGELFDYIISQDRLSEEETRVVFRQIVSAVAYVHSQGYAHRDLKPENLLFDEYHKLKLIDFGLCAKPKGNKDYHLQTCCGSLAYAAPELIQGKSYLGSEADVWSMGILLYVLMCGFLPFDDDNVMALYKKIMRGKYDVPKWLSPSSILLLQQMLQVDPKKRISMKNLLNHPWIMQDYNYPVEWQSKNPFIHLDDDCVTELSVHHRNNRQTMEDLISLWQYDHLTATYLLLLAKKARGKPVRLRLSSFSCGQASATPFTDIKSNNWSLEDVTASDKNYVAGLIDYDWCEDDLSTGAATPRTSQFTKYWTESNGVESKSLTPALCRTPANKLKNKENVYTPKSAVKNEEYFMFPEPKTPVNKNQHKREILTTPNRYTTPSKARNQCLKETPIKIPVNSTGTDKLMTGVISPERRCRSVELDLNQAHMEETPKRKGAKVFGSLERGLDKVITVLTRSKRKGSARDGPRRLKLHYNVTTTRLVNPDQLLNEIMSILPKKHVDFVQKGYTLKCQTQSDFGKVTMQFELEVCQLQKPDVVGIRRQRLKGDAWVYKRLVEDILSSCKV
The nature of series [15]: Half life in beagle dog at 2 mg/kg, iv by LC-MS/MS analysis. The class given is ADME, organism-based, Canis lupus familiaris. The conditions noted are these: in vivo.
Series [16] can be described thus: Antiproliferative activity against human MEC2 cells after 72 hrs by Celltiter-Glo assay. It counts as functional. The conditions noted are these: MEC2, 72 h. The procedure, abridged: as §1
Series [17] concerns the target Phosphatidylinositol 4,5-bisphosphate 3-kinase catalytic subunit beta isoform (Homo sapiens) (UniProt P42338). The series is described as follows: Binding affinity to wild-type human partial length PIK3CB (P118 to S1070 residues) expressed in mammalian expression system assessed as remaining unbound target protein level at 1000 nM by Kinomescan method relative to control.

The target in a further series is CDK2/Cyclin A2 (Homo sapiens, UniProt P24941). In words: Inhibition of recombinant full length His-tagged human CDK2/CyclinA expressed in baculovirus expression system.
For series [18], the target named is Cyclin-dependent kinase-like 5 (Homo sapiens) (UniProt O76039). In words: Binding affinity to wild-type human partial length CDKL5 (M1 to S337 residues) expressed in mammalian expression system assessed as remaining unbound target protein level at 1000 nM by Kinomescan method relative to control. The procedure, abridged:
as §2

In series [19] the target is Serine/threonine-protein kinase ULK3 (Homo sapiens) (UniProt Q6PHR2). The series is described as follows: Binding affinity to wild-type human partial length ULK3 (M1 to Q290 residues) expressed in mammalian expression system assessed as remaining unbound target protein level at 1000 nM by Kinomescan method relative to control.
Series [20] has as its target Atypical kinase COQ8B, mitochondrial (Homo sapiens) (UniProt Q96D53). In words: Binding affinity to wild-type human full length ADCK4 (M1 to S544 residues) expressed in bacterial expression system assessed as remaining unbound target protein level at 1000 nM by Kinomescan method relative to control. The gist of the method: as §4

Activity calls are given as the source filed them.

Atypical kinase COQ8B, mitochondrial (Homo sapiens), sequence (Q96D53 whole entry, the tested form may be a part): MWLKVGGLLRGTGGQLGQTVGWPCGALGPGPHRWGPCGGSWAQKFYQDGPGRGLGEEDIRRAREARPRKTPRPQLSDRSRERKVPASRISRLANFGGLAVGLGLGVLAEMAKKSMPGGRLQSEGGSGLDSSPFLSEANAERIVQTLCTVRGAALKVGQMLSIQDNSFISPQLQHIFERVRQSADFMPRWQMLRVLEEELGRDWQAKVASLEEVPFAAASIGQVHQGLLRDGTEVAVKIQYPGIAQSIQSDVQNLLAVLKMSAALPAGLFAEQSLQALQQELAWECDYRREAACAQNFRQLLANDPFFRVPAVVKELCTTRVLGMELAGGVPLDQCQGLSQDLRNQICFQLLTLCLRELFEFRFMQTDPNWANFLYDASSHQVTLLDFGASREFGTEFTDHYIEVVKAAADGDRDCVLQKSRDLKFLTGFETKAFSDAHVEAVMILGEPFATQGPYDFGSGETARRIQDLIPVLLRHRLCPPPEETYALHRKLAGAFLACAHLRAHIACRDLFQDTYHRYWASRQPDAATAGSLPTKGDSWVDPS
Serine/threonine-protein kinase 3 (Homo sapiens), sequence (Q13188 whole entry, the tested form may be a part): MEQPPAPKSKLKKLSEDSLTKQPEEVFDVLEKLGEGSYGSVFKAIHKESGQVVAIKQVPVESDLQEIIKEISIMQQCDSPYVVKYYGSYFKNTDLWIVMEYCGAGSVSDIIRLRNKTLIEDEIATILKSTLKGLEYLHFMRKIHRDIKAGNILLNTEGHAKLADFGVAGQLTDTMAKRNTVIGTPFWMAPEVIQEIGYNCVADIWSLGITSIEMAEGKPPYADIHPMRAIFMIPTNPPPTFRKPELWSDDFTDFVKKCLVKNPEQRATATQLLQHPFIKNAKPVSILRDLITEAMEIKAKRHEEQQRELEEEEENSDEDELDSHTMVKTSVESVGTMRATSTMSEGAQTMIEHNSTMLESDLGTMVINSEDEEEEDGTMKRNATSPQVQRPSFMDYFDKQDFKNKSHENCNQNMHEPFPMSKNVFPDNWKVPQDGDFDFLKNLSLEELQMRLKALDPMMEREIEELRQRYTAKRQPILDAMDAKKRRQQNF
Cyclin-dependent kinase 9, sequence (P50750 whole entry, the tested form may be a part): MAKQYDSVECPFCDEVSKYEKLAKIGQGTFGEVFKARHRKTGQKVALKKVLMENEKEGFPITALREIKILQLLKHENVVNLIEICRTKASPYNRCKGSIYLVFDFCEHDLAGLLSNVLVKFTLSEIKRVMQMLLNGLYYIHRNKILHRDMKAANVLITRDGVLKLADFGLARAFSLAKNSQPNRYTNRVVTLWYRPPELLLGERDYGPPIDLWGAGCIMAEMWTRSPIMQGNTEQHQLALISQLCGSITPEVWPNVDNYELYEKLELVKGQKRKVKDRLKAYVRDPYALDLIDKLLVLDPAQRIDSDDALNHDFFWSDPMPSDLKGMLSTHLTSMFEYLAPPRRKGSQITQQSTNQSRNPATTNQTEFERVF
Cyclin-dependent kinase-like 5 (Homo sapiens), sequence (O76039 whole entry, the tested form may be a part): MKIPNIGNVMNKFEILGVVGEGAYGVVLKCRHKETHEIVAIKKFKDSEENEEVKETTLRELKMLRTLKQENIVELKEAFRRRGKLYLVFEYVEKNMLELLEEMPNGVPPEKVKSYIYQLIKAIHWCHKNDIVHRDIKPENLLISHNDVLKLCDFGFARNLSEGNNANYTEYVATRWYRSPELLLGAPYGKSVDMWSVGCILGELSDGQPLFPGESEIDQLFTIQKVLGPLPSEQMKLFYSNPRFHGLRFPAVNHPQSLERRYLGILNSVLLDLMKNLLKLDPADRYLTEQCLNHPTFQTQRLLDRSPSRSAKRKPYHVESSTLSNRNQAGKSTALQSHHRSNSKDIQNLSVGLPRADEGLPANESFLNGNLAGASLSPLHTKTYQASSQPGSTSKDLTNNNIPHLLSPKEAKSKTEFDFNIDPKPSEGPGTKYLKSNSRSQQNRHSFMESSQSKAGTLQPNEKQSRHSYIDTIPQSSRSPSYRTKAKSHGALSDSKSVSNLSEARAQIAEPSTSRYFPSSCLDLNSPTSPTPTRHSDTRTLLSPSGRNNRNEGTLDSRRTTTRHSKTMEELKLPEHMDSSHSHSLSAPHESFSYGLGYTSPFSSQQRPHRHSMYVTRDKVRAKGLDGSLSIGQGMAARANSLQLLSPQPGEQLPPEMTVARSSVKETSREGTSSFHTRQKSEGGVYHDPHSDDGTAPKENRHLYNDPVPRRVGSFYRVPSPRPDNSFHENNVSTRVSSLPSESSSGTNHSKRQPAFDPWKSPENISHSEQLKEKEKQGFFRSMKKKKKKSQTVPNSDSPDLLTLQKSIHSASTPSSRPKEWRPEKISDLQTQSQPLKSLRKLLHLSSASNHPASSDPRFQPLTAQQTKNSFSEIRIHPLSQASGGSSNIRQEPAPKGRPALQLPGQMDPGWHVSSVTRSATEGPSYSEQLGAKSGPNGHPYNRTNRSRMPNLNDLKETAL

The term GI50 denotes the concentration at which growth is held to half of that of the control. A low value points to greater sensitivity of the cells. One may read the MRT last as the average time that molecules of a dose stay in the body. The term half-life denotes the time in which the quantity being followed falls by half. Read a low half-life as fast loss. As a reminder, the IC50 is the midpoint of a concentration-inhibition curve. As to `COCCN[C@H]1CC[C@H](Nc2cc(-c3csc(NCC4(C#N)CCOCC4)n3)c(Cl)cn2)CC1`, the Activity in series [1] worked out at 69%; in series [2], 89%; in [4], 99%; in series [5], 81%; in series [7] it was 79%; in [8] it was 60%. Besides, the Activity in [9] stood at 100%; in series [10] it was 92%; in [11], 69%; in series [13], 100%; in [14], 75%; in series [17], 100%. Further, the figures for the Activity in [18], in series [19] and in [20] were 21%, 100% and 65%, respectively. In addition, the values for the concentration for 50% growth inhibition (GI50) (in series [3]; in the series on MV4-11; in series [16]) were 11 to 37 nM, 12 nM and 37 nM, respectively. This compound showed an MRT last in series [6] of 4.69 h. The inhibition entry in series [12] is “inactive”. The compound also had a half-life in series [15] of 13.1 h. Further, the IC50 at CDK2/Cyclin A2 was found to be 2860 nM.
